Bioassay records (PubChem)
Only some compounds are listed: those with a hit (about 2.2% of all), similar ones and a draw of the others.
CD11b adhes enh – enhancers of CD11b/CD18 adhesion to fibrinogen, primary screen, K562 cells, luminescence. activation, % at 10 µM. AID 1499, 2009. 0.07% of 93,000 active. Integrin beta-2 (Homo sapiens) + Integrin alpha-M (Homo sapiens), P05107+P11215. ATPlite luminescence;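 active means 10 µM primary screen giving 50% or more activity, confirmed by 40% or more on retest at that dose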
Target sequence (P05107 whole entry, looked up, other chains not shown): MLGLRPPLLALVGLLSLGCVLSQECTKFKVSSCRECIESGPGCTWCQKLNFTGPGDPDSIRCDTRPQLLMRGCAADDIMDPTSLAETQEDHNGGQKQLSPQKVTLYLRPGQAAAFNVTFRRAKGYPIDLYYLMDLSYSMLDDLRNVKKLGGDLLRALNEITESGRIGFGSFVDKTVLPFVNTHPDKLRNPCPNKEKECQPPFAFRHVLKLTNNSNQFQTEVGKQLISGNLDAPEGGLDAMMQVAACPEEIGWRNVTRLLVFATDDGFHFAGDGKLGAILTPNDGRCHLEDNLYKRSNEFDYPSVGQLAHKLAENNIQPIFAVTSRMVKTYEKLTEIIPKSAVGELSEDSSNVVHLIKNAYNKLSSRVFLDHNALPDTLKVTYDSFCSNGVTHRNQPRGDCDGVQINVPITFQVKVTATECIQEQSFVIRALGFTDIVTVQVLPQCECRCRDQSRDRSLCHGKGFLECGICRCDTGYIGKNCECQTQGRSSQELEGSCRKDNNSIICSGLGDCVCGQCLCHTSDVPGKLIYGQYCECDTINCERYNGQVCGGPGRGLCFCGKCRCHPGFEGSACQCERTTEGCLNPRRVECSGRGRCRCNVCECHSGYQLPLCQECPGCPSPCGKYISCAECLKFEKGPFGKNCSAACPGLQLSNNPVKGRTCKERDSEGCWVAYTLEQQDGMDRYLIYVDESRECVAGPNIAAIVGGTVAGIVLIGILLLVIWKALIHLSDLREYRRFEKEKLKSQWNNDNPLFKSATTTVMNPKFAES
RORA act – activators of orphan receptor RORA, primary screen, cell-based, luminescence; activation, % at 10 µM; CHO-K1 Gal4-RORA LBD luciferase reporter; percent increase over mock-subtracted basal signal; Nuclear receptor ROR-alpha (Homo sapiens), P35398; 1.5% of 65,000 active; AID 560, 2006;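 active means activation above the mean of all tested compounds plus 3 SD, cut at about 49% in these data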;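 further: 0% = DMSO-treated RORA cells and 100% = added signal equal to DMSO minus mock-transfected cells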
SF1 activator – activators of human SF-1, primary screen, cell-based, CHO-K1, Gal4-SF-1 LBD, luciferase luminescence; Steroidogenic factor 1 (Homo sapiens), Q13285; AID 522, 2006; activation, % at 10 µM; 1.9% of 65,000 active; CHO-K1 Gal4-SF-1 LBD luciferase reporter; % increase over DMSO SF-1-specific signal;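 active means activation above the mean activation of all tested compounds plus 3 SD, cut at about 50% in these data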
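Assay system: CHO-K1 cells co-transfected with Gal4 DBD–human SF-1 LBD, 5xGal4 luciferase reporter / Input: 4,000 cells per well / Incubation: 20 h compound exposure at 37 °C after 1 h cell settling / Detection: SteadyLite luciferase luminescence / Control set: DMSO negative control and −SF1 background wells / Replication: one test per compound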
Mac1 fbg inh – inhibitors of CD11b/CD18 adhesion to fibrinogen, primary screen, K562 cells, luminescence; Integrin beta-2 (Homo sapiens) + Integrin alpha-M (Homo sapiens), P05107+P11215; ATPlite luminescence; Mn2+ added to activate the integrin; inhibition, % at 10 µM; 0.54% of 93,000 active;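 active means primary inhibition of 50% or more at 10 µM, then 40% or more on retest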
MT1-MMP txn act – MT1-MMP promoter reporter activation – cell-based, luciferase luminescence, primary screen. activation factor at 10 µM. AID 750, 2007. 0.16% of 86,000 active. HT1080 MT1-MMP promoter luciferase reporter, overnight; active compounds read high;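 active means activation factor of at least 2 for MT1-MMP transcription at 10 µM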
Calb biofilm kill – clotrimazole potentiators killing Candida biofilms, primary screen, with clotrimazole, Alamar Blue. C. albicans biofilm + clotrimazole. inhibition, % at 6 µM. 0.14% of 85,000 active. AID 834, 2007;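 active means inhibition above 20%; inactive means inhibition below 20%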;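 further: preformed 24 hr biofilms exposed to compound for 48 hr; 0% = biofilm without compound and 100% = blank killed by clotrimazole plus chlorhexidine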
Starred values were filed as active, the others as inactive.

For COc1ccc(CCNC(=O)CCn2c(=O)oc3ccccc32)cc1 the results were CD11b adhes enh 1.0, RORA act 12.1, SF1 activator -4.8, Mac1 fbg inh 2.3, MT1-MMP txn act 1 and Calb biofilm kill 21.2*.
O=C(Nc1cccc(-c2cnc3ccccc3n2)c1)c1ccco1 was read as CD11b adhes enh 13.8, RORA act 60.7*, SF1 activator 55.1*, Mac1 fbg inh -1.8, MT1-MMP txn act 1 and Calb biofilm kill 6.3.
CCOC(=O)c1[nH]c(C)c(C(=O)Nc2ccccc2F)c1C was read as RORA act 110.5*, SF1 activator 82.6*, MT1-MMP txn act 1.2 and Calb biofilm kill 9.9.
`CN(C(=O)c1cnccn1)c1nnc(-c2cccnc2)s1` gave RORA act 6.9, SF1 activator -1.1 and MT1-MMP txn act 1.1.
Screening CCc1ccccc1Nc1nc(N)nc(COC(=O)c2cccn2C)n1 returned CD11b adhes enh 2.4, RORA act 28.4, SF1 activator 30.7, Mac1 fbg inh -15.0, MT1-MMP txn act 1.7 and Calb biofilm kill 2.4.
For COc1cccc(CC(NC(C)=O)C(=O)NC2CCN(c3c4c(nc5ncnn35)CCC4)CC2)c1 (stereo not given) the results were RORA act 21.3, SF1 activator 71.8*, MT1-MMP txn act 1.3 and Calb biofilm kill 4.2.
`N#Cc1c(-c2ccccc2)nc(-c2ccccc2)[nH]c1=O` gave CD11b adhes enh -3.6 and Mac1 fbg inh 51.9*.
For O=C(/C=C/c1ccccc1)c1cc(Br)ccc(=O)c1O the results were CD11b adhes enh -2.9 and Mac1 fbg inh 88.0*.
Cc1cc(C(=O)CSc2nncs2)c(C)n1-c1ccc2c(c1)OCO2 was read as CD11b adhes enh 9.9, RORA act 36.5, SF1 activator 68.8*, Mac1 fbg inh 25.6, MT1-MMP txn act 1.5 and Calb biofilm kill 1.3.
`O=C(Oc1ccc(-c2ccccc2)cc1)N1CCCCC1` gave CD11b adhes enh -4.0, RORA act 85.9*, SF1 activator 71.7*, Mac1 fbg inh -0.9, MT1-MMP txn act 1.2 and Calb biofilm kill 3.3.
Screening CCOC(=O)c1c(C)[nH]c(C(=O)Nc2ccc3c(c2)OCO3)c1C returned CD11b adhes enh 0.2, RORA act 58.9*, SF1 activator 132.1*, Mac1 fbg inh -12.8, MT1-MMP txn act 1.2 and Calb biofilm kill 4.6.
CCc1cc2c(=O)c(-c3ccc4c(c3)OCCO4)coc2cc1OC(=O)c1ccco1 was read as CD11b adhes enh -1.5, RORA act 29.2, SF1 activator 66.2*, Mac1 fbg inh 4.0, MT1-MMP txn act 0.6 and Calb biofilm kill -0.5.
Screening Cc1ccc(-c2nc3ccccc3[nH]2)cc1NC(=O)c1sc2cc(Cl)ccc2c1Cl returned CD11b adhes enh -4.4 and Mac1 fbg inh -29.5.
`Cc1c(NC(=O)C(C)Sc2nc3ccccc3c(=O)n2CCO)c(=O)n(-c2ccccc2)n1C` (stereo not given) gave CD11b adhes enh -1.0, RORA act -15.2, SF1 activator 11.5, Mac1 fbg inh 8.0, MT1-MMP txn act 1.1 and Calb biofilm kill 7.5.
CCN(CC)C(=O)Oc1ccc2c(=O)c(-c3ccc(OC)cc3)coc2c1 was read as CD11b adhes enh 5.4, RORA act 68.7*, SF1 activator 71.2*, Mac1 fbg inh -18.8, MT1-MMP txn act 1.3 and Calb biofilm kill 4.9.
`CCCC[C@@H]1C[C@H]1C(NC(=O)c1cccnc1)c1ccc(Cl)cc1` (stereo not given in full) gave MT1-MMP txn act 1.2.
`O=C(Nc1nc2ccccc2n1CCN1CCCCC1)c1ccc(Cl)cc1` gave CD11b adhes enh -3.4, Mac1 fbg inh -1.0, MT1-MMP txn act 1.1 and Calb biofilm kill 2.8.
CCOC(=O)N1CCN(C(=O)CN2C(=O)COc3ccc(C(C)(C)C)cc32)CC1 was read as CD11b adhes enh 1.8, RORA act 11.6, SF1 activator -4.3, Mac1 fbg inh 12.2, MT1-MMP txn act 1.1 and Calb biofilm kill 8.1.
`COc1ccc(-c2cc(-c3cc(F)ccc3O)[nH]n2)cc1OC` gave RORA act 4.0, SF1 activator 36.4, MT1-MMP txn act 2.3* and Calb biofilm kill 8.5.
`CCOC(=O)CSc1nc(C)c2ccc(C)cc2n1` gave MT1-MMP txn act 1.2 and Calb biofilm kill 2.1.
For CC1CCc2c(sc(NC(=O)c3noc4c3CCCC4)c2C(N)=O)C1 (stereo not given) the results were RORA act 100.8*, SF1 activator 49.9*, MT1-MMP txn act 1.8 and Calb biofilm kill 0.3.
For CC1(C)CC(=O)c2cc3c(nc2C1)CC(C)(C)CC3=O the results were CD11b adhes enh 3.5 and Mac1 fbg inh -9.6.
Screening COc1cccc(C(=O)Nc2nnc(C(C)C)s2)c1 returned RORA act 5.3, SF1 activator 2.7, MT1-MMP txn act 0.6 and Calb biofilm kill 6.7.
Screening COC(=O)[C@@H]1C[C@H]1[C@@H](NC(=O)c1cc(C)on1)c1ccccc1 returned MT1-MMP txn act 1.2.
For Cc1ccc(-c2cc(-c3ccccc3C)[nH]n2)c(O)c1 the results were MT1-MMP txn act 1.8 and Calb biofilm kill 0.0.
For Cc1ccn2cc(C(=O)Nc3ccccc3N3CCOCC3)nc2c1 the results were CD11b adhes enh 2.5, RORA act 54.9*, SF1 activator 18.4, Mac1 fbg inh -6.6, MT1-MMP txn act 1.3 and Calb biofilm kill -1.9.
O=C(Nc1ccccc1)c1cnc2n(c1=O)CCS2 was read as CD11b adhes enh 3.6, RORA act 36.6, SF1 activator 30.1, Mac1 fbg inh -6.0, MT1-MMP txn act 1.6 and Calb biofilm kill 0.8.
`CN1CCN(C(=S)SCC(=O)Nc2nc(-c3ccccc3)c(-c3ccccc3)o2)CC1` gave CD11b adhes enh 39.7 and Mac1 fbg inh 11.8.
`CC1CCc2nc(NC(=O)Nc3ccc4c(c3)OCO4)sc2C1` (stereo not given) gave CD11b adhes enh -1.9 and Mac1 fbg inh 7.6.
For Cc1cnc(C(=O)Nc2nnc(C(C)C)s2)cn1 the results were CD11b adhes enh 2.1, RORA act 32.9, SF1 activator 68.5*, Mac1 fbg inh -41.8 and MT1-MMP txn act 1.6.
For CCC(C)NC(=O)C(NS(=O)(=O)c1cccc2nsnc12)c1ccccc1 (stereo not given) the results were RORA act -9.8, SF1 activator -27.8, MT1-MMP txn act 1.3 and Calb biofilm kill 2.4.
CCCCNC(=O)C(c1ccc(OCC(=O)OC)c(C(=O)OC)c1)N(CCC1=CCCCC1)C(=O)CCCCCN1C(=O)NC(c2ccc(-c3ccccc3)cc2)C(C(=O)OCc2ccccc2)=C1C (stereo not given) was read as MT1-MMP txn act 1.3.
